# Scp-1 inhibitor: blocks human Scp-1 phosphatase activity; Q9GZU7; Recombinant Scp1, phosphopeptide, malachite green phosphate absorbance; inhibition, % at 20 µM; actives 0.88% (n = 340,000);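 active = inhibition above about 50% at 20 µM, limit read from the data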;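 note: plate controls were DMSO wells with enzyme for no effect and wells lacking enzyme for full effect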
#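 Test system – truncated SCP-1 phosphatase (76-261aa) · Reagent – Phosphorylated 17-residue peptide substrate · Incubation – 45 min room-temperature reaction, 5 min colour, 30 min stabiliser · Detection – colorimetric phosphate reagent with accelerator and stabiliser, absorbance at 630 nm · Measure – % inhibition at 20 µM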
# STEP block: STEP (human) phosphatase inhibition; recombinant STEP, OMFP fluorogenic substrate, fluorescence; inhibition, % at 20 µM; actives 0.25% (n = 360,000); P54829;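 active = inhibition at 20 µM, scaled per plate between control wells, above about 37%, limit read from the data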;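 note: 0% = DMSO with enzyme and substrate and 100% = substrate only without enzyme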
#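 System: STEP (striatal-enriched tyrosine phosphatase) enzyme, cell-free; medium: Bis-Tris pH 6.0 buffer with DTT, detergent; dosing: 20 µM, 1% DMSO; times: reaction 20 min, ambient temperature; detection: fluorescence, 480/540 nm; read-out basis: normalized % inhibition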
# DNMT1 inh: DNMT1 (human) enzyme inhibition | P26358 | DNMT1 molecular beacon, Hinp1I cleavage, fluorescence | inhibition (reported as % activation of signal), % at 10 µM | actives 0.83% (n = 360,000) | AID 588458; in the data active = inhibition above about 50%
# Rpn11 inh: blocks the human proteasome subunit Rpn11 | actives 0.59% (n = 360,000) | inhibition, % at 20 µM | AID 588493 | O00487 | human 26S proteasome, Ub4-pepOG fluorescence polarization; 20S core pre-blocked with epoxomicin;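 active = inhibition at 20 µM, scaled to each plate's controls, above about 33%, limit read from the data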
# Target sequence (O00487 whole entry, looked up): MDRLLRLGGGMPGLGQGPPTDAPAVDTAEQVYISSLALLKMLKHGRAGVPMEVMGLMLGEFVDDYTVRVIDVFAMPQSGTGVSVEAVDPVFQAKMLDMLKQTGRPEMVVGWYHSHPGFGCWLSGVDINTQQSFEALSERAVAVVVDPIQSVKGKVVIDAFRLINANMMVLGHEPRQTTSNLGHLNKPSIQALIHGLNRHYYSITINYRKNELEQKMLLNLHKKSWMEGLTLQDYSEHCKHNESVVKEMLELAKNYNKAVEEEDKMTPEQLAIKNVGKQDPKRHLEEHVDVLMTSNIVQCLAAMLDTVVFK
# LMPTP block: blocks human LMPTP phosphatase; P24666; recombinant LMPTP-A, OMFP fluorogenic substrate, fluorescence intensity; inhibition, % at 20 µM; actives 0.22% (n = 360,000); AID 651560;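 active = compounds that cut the enzyme signal by at least half of the control window in the single-dose screen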;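 note: plate controls were DMSO wells with enzyme plus substrate for no effect and substrate without enzyme for full effect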
#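 test system = LMPTP-A | amount = 0.625 nM LMPTP-A final | reagent = fluorogenic phosphatase substrate OMFP at 400 µM final | incubation = 50 min at room temperature | benchmarks = no-enzyme low control, uninhibited high control | medium = Bis-Tris pH 6.0, DTT, detergent | signal = fluorescence intensity of OMFP turnover product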
# SUMO1-SIM PPI: modulators of human SUMO1-mediated protein-protein interactions. AID 602429. actives 0.33% (n = 360,000). P63165. inhibition, % at 20 µM. SUMO1 binding to a labelled peptide, TR-FRET, 1 h; in the data active = inhibition above about 37%
# Target sequence (P63165 whole entry, looked up): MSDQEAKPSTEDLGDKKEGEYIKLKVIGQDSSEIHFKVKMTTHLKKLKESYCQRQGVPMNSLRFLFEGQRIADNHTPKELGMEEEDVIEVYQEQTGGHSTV
# Scp1 confirm: confirmation of human Scp-1 phosphatase inhibitors | shares compounds with Scp-1 inhibitor | recombinant SCP-1 catalytic domain, phosphate release, malachite green absorbance | inhibition, % at 20 µM | actives 61% (n = 2,500);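 note: plate controls were DMSO with enzyme for no effect and buffer wells lacking enzyme for full effect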
# MG interference: colorimetric interference in Scp-1 counter-screen; shares compounds with Scp-1 inhibitor; Colorimetric interference counterscreen, malachite green absorbance 630 nm; apparent inhibition (interference), % at 20 µM; 2,500 tested, under 10 active;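 note: compounds added after enzyme reaction finished so only phosphate colour detection is probed; plate controls were DMSO wells with completed Scp-1 reaction for no effect and substrate wells lacking enzyme for full effect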
# Scp-1 Tm shift: Scp-1 (human) binding by thermal shift | shares compounds with Scp-1 inhibitor | AID 540329 | thermal shift relative to vanadate control, % at 40 µM | actives 25% (n = 1,500) | Recombinant SCP1, Sypro Orange thermal shift Tm;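 active = substances whose mean melting-temperature shift, as a percentage of the reference inhibitor's shift, reaches about 5.3%, limit read from the data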;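 note: 0% = Tm of DMSO wells and 100% = Tm with sodium orthovanadate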
# Starred values were filed as active, the others as inactive; . = no result given. Shown are actives, neighbours in structure and some others; about 2.3% of the full set was active somewhere.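 Rule for the calls, unless noted: active = inhibition of at least 30% at 20 µM; inactive = the rest.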
SMILES,Scp-1 inhibitor,STEP block,DNMT1 inh,Rpn11 inh,LMPTP block,SUMO1-SIM PPI,Scp1 confirm,MG interference,others
COc1ccc(C2Nc3ccccc3NC3=C2C(=O)CC(C)(C)C3)cc1O (stereo unspecified),55.6*,1.3,21.2,-5.5,-1.3,-10.9,-5.9,-20.0,
O=C(NCc1ccc(F)cc1)c1ccc(S(=O)(=O)N2CCCC2)cc1,.,2.5,-1.1,3.3,-2.6,-0.6,.,.,
Cc1cc(Cl)c(S(=O)(=O)N2CCCC2)cc1OCC(=O)NC1CCCCC1,27.2,-0.5,3.8,4.2,-0.7,4.2,.,.,
CO[C@@]12[C@@H]3N[C@@H]3CN1C1=C(C(=O)C(N)=C(C)C1=O)[C@@H]2COC(N)=O,-7.6,-0.8,-6.6,-6.1,-1.0,-13.7,.,.,
O=C1NC(=Nc2ccccc2)S/C1=C/c1cccs1,75.6*,6.5,0.8,-6.7,23.6,-10.5,59.3*,-12.6,Scp-1 Tm shift=2.9
COc1ccc(CNC(=O)C2CCN(S(=O)(=O)c3ccc4c(c3)CC(C)N4C(=O)C3CC3)CC2)cc1 (stereo unspecified),-10.8,-0.7,-0.6,-6.3,0.0,-8.4,.,.,
O=C1Nc2ncccc2OC1CCO (stereo unspecified),-9.7,-2.1,12.0,-1.8,-1.6,-2.3,.,.,
Cc1ccc(S(=O)(=O)NC(C)CCc2ccccc2)cc1C(N)=O (stereo unspecified),-2.0,0.0,1.2,-7.2,-0.6,0.2,-4.4,-10.9,
CCSc1nnc(N2C(=O)c3ccc(C(=O)c4ccc(C(=O)O)cc4)cc3C2=O)s1,-8.3,1.4,-2.2,-2.3,-1.1,-3.1,.,.,
Cc1ccc(C)c(NC(=S)NCc2cccs2)c1,1.3,1.9,-4.5,-5.5,0.0,-1.3,.,.,
COc1ccccc1N(CC(=O)NC1CCCC1)C(=O)CNC(=O)c1cccs1,3.1,0.9,5.1,0.6,-0.7,0.6,.,.,
COc1cc(C2CC(=O)NC3=C2C(=O)CC(C)(C)C3)ccc1O (stereo unspecified),7.6,-3.0,-0.7,-0.5,-2.8,1.1,-22.2,-24.3,
CO[C@H]1CN(C)C(=O)c2ccc(NS(=O)(=O)c3ccccc3F)cc2OC[C@H](C)NC[C@@H]1C,.,.,.,.,-0.8,3.9,.,.,
COc1ccc(NC(=O)CS(=O)CC(=O)Nc2ccc(NC(C)=O)cc2)cc1 (stereo unspecified),79.3*,40.7*,6.8,12.0,0.2,6.4,67.8*,-6.5,Scp-1 Tm shift=-2.9
O=C(COC(=O)CCOc1ccccc1)NCc1ccco1,101.9*,0.3,22.0,-13.5,6.4,1.6,57.9*,-13.9,Scp-1 Tm shift=-1.2
Cn1c(C(C(=O)NCC2CCCO2)N(C(=O)Cn2nnc3ccccc32)C2CCCCC2)nc2ccccc21 (stereo unspecified),68.0*,-3.0,1.8,-1.8,-0.3,2.9,-17.8,-14.5,
CC(=O)Nc1ccc2c(c1)C(C)(C)C(C)N2C (stereo unspecified),82.0*,.,.,.,.,.,-5.6,-11.5,
CCCOc1ccc(S(=O)(=O)Nc2ccccn2)c2ccccc12,3.0,0.0,9.2,3.2,-1.3,-3.0,.,.,
COc1ccc(C2N(Cc3ccccc3)CC(=O)N2/N=C(\C)c2ccccc2)cc1 (stereo unspecified),-5.3,-1.3,4.2,2.2,0.9,1.9,.,.,
COc1ccc(CCNC(=O)c2ccc(S(=O)(=O)N3CCCCC3)cc2)cc1,-7.6,0.3,1.2,-1.9,0.5,-0.1,.,.,
